Results published in ChEMBL document CHEMBL5143669, “Stapled peptides as scaffolds for developing radiotracers for intracellular targets: Preliminary evaluation of a radioiodinated MDM2-binding stapled peptide in the SJSA-1 osteosarcoma model” (Bioorg Med Chem Lett, 2022).

Key:
[1] = Biodistribution in Kidney of athymic mouse xenografted with human SJSA-1 cells at 166.5 kBq, iv after 2 hrs by automated gamma counting method; type: ADME, organism-based; conditions: in vivo
Method in brief: (§1)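 125I-labeled peptide (166.5 kBq in 100 μL) was injected via tail vein into athymic mice bearing flank SJSA-1 xenografts, n = 5 per time point. Tumors, blood and major organs were gamma-counted at 0.5, 2, 6 and 24 h post-injection. Values are %ID/g.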

[2] = Biodistribution in Small intestine of athymic mouse xenografted with human SJSA-1 cells at 166.5 kBq, iv after 24 hrs by automated gamma counting method; type: ADME, organism-based; conditions: in vivo; method in brief: as §1
[3] = Biodistribution in Lung of athymic mouse xenografted with human SJSA-1 cells at 166.5 kBq, iv after 6 hrs by automated gamma counting method; type: ADME, organism-based; conditions: in vivo; method in brief: as §1
[4] = Biodistribution in Kidney of athymic mouse xenografted with human SJSA-1 cells at 166.5 kBq, iv after 24 hrs by automated gamma counting method; type: ADME, organism-based; conditions: in vivo; method in brief: as §1
[5] = Biodistribution in Blood of athymic mouse xenografted with human SJSA-1 cells at 166.5 kBq, iv after 2 hrs by automated gamma counting method; type: ADME, organism-based; conditions: in vivo; method in brief: as §1
[6] = Biodistribution in Stomach of athymic mouse xenografted with human SJSA-1 cells at 166.5 kBq, iv after 24 hrs by automated gamma counting method; type: ADME, organism-based; conditions: in vivo
Method in brief: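 Athymic mice bearing flank SJSA-1 xenografts received 125I-SIB-labeled peptide (166.5 kBq, 100 μL) by tail vein; groups of five per time point. Tumor, blood and organs were taken at 0.5–24 h and counted by gamma counter; values expressed as %ID/g.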

[7] = Drug uptake in MDM2-amplified human SJSA-1 cells expressing wild type p53 assessed as released into supernatant incubated for 0.5 hrs subsequently re-incubating the cells with fresh medium for up to 2 hrs; type: ADME, cell-based; conditions: sjsa-1, 0.5 h
Method in brief: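 SJSA-1 cells were loaded with 125I-labeled peptide for 1 h, then reincubated in fresh medium for 0.5–2 h. Cell-retained activity and cumulative release into the supernatant were expressed as percentage of initially bound activity.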

[8] = Biodistribution in Lung of athymic mouse xenografted with human SJSA-1 cells at 166.5 kBq, iv after 2 hrs by automated gamma counting method; type: ADME, organism-based; conditions: in vivo; method in brief: as §1

Drug uptake [1]: 2.54 % ID/g
Drug uptake [2]: 0.86 % ID/g
Drug uptake [3]: 2.49 % ID/g
Drug uptake [4]: 0.63 % ID/g
Drug uptake [5]: 6.84 % ID/g
Drug uptake [6]: 0.84 % ID/g
Drug uptake [7]: 16.9%
Drug uptake [8]: 2.72 % ID/g
Compound: CC(=O)NC(CCCCNC(=O)c1cccc([125I])c1)C(=O)NCCCCCC(=O)N[C@H](C(=O)N[C@@H](CO)C(=O)N[C@@H](Cc1ccccc1)C(=O)N[C@@]1(C)CCCCCC/C=C/CCC[C@@](C)(C(=O)N[C@@H](CCC(=O)O)C(=O)N[C@@H](CC(N)=O)C(=O)N[C@@H](Cc2ccccc2)C(N)=O)NC(=O)[C@H](CC(C)C)NC(=O)[C@H](CC(C)C)NC(=O)[C@H](C)NC(=O)[C@H](Cc2c[nH]c3ccccc23)NC(=O)[C@H](Cc2ccc(O)cc2)NC(=O)[C@H](CCC(=O)O)NC1=O)[C@@H](C)O (stereo partly drawn)
